PMC12166256 (Clinical Pharmacology and Therapeutics, 2025)

Experiment: MAD study: safety and tolerability
Format: in vivo, human
Conditions: for Abdominal pain TEAE, events / Abdominal pain TEAE, participants / Alanine aminotransferase increased TEAE, events / Alanine aminotransferase increased TEAE, participants / Any event TEAE, events / Any event TEAE, participants / Constipation TEAE, events / Constipation TEAE, participants / Diarrhea TEAE, events / Diarrhea TEAE, participants / Dry skin TEAE, events / Dry skin TEAE, participants / Dysgeusia TEAE, events / Dysgeusia TEAE, participants / Gastrointestinal disorders TEAE, events / Gastrointestinal disorders TEAE, participants / General disorders and administration site conditions TEAE, events / General disorders and administration site conditions TEAE, participants / Headache TEAE, events / Headache TEAE, participants / Injury, poisoning, and procedural complications TEAE, events / Injury, poisoning, and procedural complications TEAE, participants / Investigations TEAE, events / Investigations TEAE, participants / Medical device site reaction TEAE, events / Medical device site reaction TEAE, participants / Musculoskeletal and connective tissue disorders TEAE, events / Musculoskeletal and connective tissue disorders TEAE, participants / Nasal dryness TEAE, events / Nasal dryness TEAE, participants / Neck pain TEAE, events / Neck pain TEAE, participants / Nervous system disorders TEAE, events / Nervous system disorders TEAE, participants / Oropharyngeal pain TEAE, events / Oropharyngeal pain TEAE, participants / Reproductive system and breast disorders TEAE, events / Reproductive system and breast disorders TEAE, participants / Respiratory, thoracic, and mediastinal disorders TEAE, events / Respiratory, thoracic, and mediastinal disorders TEAE, participants / Skin and subcutaneous tissue disorders TEAE, events / Skin and subcutaneous tissue disorders TEAE, participants / Sneezing TEAE, events / Sneezing TEAE, participants / Testicular mass TEAE, events / Testicular mass TEAE, participants / Wound TEAE, events / Wound TEAE, participants: N = 8
Outline: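 Healthy males aged 18–55 with BMI 18–30 kg/m² were followed through dosing and a 6–8-day follow-up. Checks: physical examination, clinical laboratory tests, vital signs and 12-lead ECG, with adverse events coded in MedDRA. Events of special interest: ALT ≥2×ULN, QTcF ≥500 ms, Grade ≥2 photosensitivity, symptomatic overdose. Treatment-emergent events were summarised descriptively by organ class, preferred term and dose level for all exposed participants.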

CN1C(=O)c2cccc(OC(F)F)c2[C@H]2C[C@@H]1c1nc3ccc(-c4cnc(C5(N)CCC5)nc4)cc3n12 [Balinatunfib]
3 (37.5) n (%): Alanine aminotransferase increased TEAE, participants (MAD 100 mg QD) | Investigations TEAE, participants (MAD 100 mg QD)
2 (25.0) n (%): Any event TEAE, participants (MAD 100 mg BID) | Respiratory, thoracic, and mediastinal disorders TEAE, participants (MAD 100 mg BID) | Diarrhea TEAE, participants (MAD 100 mg QD) | Gastrointestinal disorders TEAE, participants (MAD 100 mg QD)
1 (12.5) n (%): Oropharyngeal pain TEAE, participants (MAD 100 mg BID) | Reproductive system and breast disorders TEAE, participants (MAD 100 mg BID) | Sneezing TEAE, participants (MAD 100 mg BID) | Testicular mass TEAE, participants (MAD 100 mg BID) | Abdominal pain TEAE, participants (MAD 100 mg QD) | Headache TEAE, participants (MAD 100 mg QD) | Injury, poisoning, and procedural complications TEAE, participants (MAD 100 mg QD) | Musculoskeletal and connective tissue disorders TEAE, participants (MAD 100 mg QD) | Neck pain TEAE, participants (MAD 100 mg QD) | Nervous system disorders TEAE, participants (MAD 100 mg QD) | Wound TEAE, participants (MAD 100 mg QD)
2: Respiratory, thoracic, and mediastinal disorders TEAE, events (MAD 100 mg BID) | Diarrhea TEAE, events (MAD 100 mg QD)
0 n (%): Abdominal pain TEAE, participants (MAD 100 mg BID) | Alanine aminotransferase increased TEAE, participants (MAD 100 mg BID) | Constipation TEAE, participants (MAD 100 mg BID) | Diarrhea TEAE, participants (MAD 100 mg BID) | Dry skin TEAE, participants (MAD 100 mg BID) | Dysgeusia TEAE, participants (MAD 100 mg BID) | Gastrointestinal disorders TEAE, participants (MAD 100 mg BID) | General disorders and administration site conditions TEAE, participants (MAD 100 mg BID) | Headache TEAE, participants (MAD 100 mg BID) | Injury, poisoning, and procedural complications TEAE, participants (MAD 100 mg BID) | Investigations TEAE, participants (MAD 100 mg BID) | Medical device site reaction TEAE, participants (MAD 100 mg BID) | Musculoskeletal and connective tissue disorders TEAE, participants (MAD 100 mg BID) | Nasal dryness TEAE, participants (MAD 100 mg BID) | Neck pain TEAE, participants (MAD 100 mg BID) | Nervous system disorders TEAE, participants (MAD 100 mg BID) | Skin and subcutaneous tissue disorders TEAE, participants (MAD 100 mg BID) | Wound TEAE, participants (MAD 100 mg BID) | Constipation TEAE, participants (MAD 100 mg QD) | Dry skin TEAE, participants (MAD 100 mg QD) | Dysgeusia TEAE, participants (MAD 100 mg QD) | General disorders and administration site conditions TEAE, participants (MAD 100 mg QD) | Medical device site reaction TEAE, participants (MAD 100 mg QD) | Nasal dryness TEAE, participants (MAD 100 mg QD) | Oropharyngeal pain TEAE, participants (MAD 100 mg QD) | Reproductive system and breast disorders TEAE, participants (MAD 100 mg QD) | Respiratory, thoracic, and mediastinal disorders TEAE, participants (MAD 100 mg QD) | Skin and subcutaneous tissue disorders TEAE, participants (MAD 100 mg QD) | Sneezing TEAE, participants (MAD 100 mg QD) | Testicular mass TEAE, participants (MAD 100 mg QD) | Abdominal pain TEAE, participants (MAD 200 mg BID)
9: Any event TEAE, events (MAD 100 mg QD)
0: Abdominal pain TEAE, events (MAD 100 mg BID) | Alanine aminotransferase increased TEAE, events (MAD 100 mg BID) | Constipation TEAE, events (MAD 100 mg BID) | Diarrhea TEAE, events (MAD 100 mg BID) | Dry skin TEAE, events (MAD 100 mg BID) | Dysgeusia TEAE, events (MAD 100 mg BID) | Gastrointestinal disorders TEAE, events (MAD 100 mg BID) | General disorders and administration site conditions TEAE, events (MAD 100 mg BID) | Headache TEAE, events (MAD 100 mg BID) | Injury, poisoning, and procedural complications TEAE, events (MAD 100 mg BID) | Investigations TEAE, events (MAD 100 mg BID) | Medical device site reaction TEAE, events (MAD 100 mg BID) | Musculoskeletal and connective tissue disorders TEAE, events (MAD 100 mg BID) | Nasal dryness TEAE, events (MAD 100 mg BID) | Neck pain TEAE, events (MAD 100 mg BID) | Nervous system disorders TEAE, events (MAD 100 mg BID) | Skin and subcutaneous tissue disorders TEAE, events (MAD 100 mg BID) | Wound TEAE, events (MAD 100 mg BID) | Constipation TEAE, events (MAD 100 mg QD) | Dry skin TEAE, events (MAD 100 mg QD) | Dysgeusia TEAE, events (MAD 100 mg QD) | General disorders and administration site conditions TEAE, events (MAD 100 mg QD) | Medical device site reaction TEAE, events (MAD 100 mg QD) | Nasal dryness TEAE, events (MAD 100 mg QD) | Oropharyngeal pain TEAE, events (MAD 100 mg QD) | Reproductive system and breast disorders TEAE, events (MAD 100 mg QD) | Respiratory, thoracic, and mediastinal disorders TEAE, events (MAD 100 mg QD) | Skin and subcutaneous tissue disorders TEAE, events (MAD 100 mg QD) | Sneezing TEAE, events (MAD 100 mg QD) | Testicular mass TEAE, events (MAD 100 mg QD) | Abdominal pain TEAE, events (MAD 200 mg BID)
No participants: Grade ≥ 3 TEAE, treatment-emergent SAEs, TEAEs leading to discontinuation (MAD)
4 (50.0) n (%): Any event TEAE, participants (MAD 100 mg QD)
1: Oropharyngeal pain TEAE, events (MAD 100 mg BID) | Reproductive system and breast disorders TEAE, events (MAD 100 mg BID) | Sneezing TEAE, events (MAD 100 mg BID) | Testicular mass TEAE, events (MAD 100 mg BID) | Abdominal pain TEAE, events (MAD 100 mg QD) | Headache TEAE, events (MAD 100 mg QD) | Injury, poisoning, and procedural complications TEAE, events (MAD 100 mg QD) | Musculoskeletal and connective tissue disorders TEAE, events (MAD 100 mg QD) | Neck pain TEAE, events (MAD 100 mg QD) | Nervous system disorders TEAE, events (MAD 100 mg QD) | Wound TEAE, events (MAD 100 mg QD)
3: Any event TEAE, events (MAD 100 mg BID) | Alanine aminotransferase increased TEAE, events (MAD 100 mg QD) | Gastrointestinal disorders TEAE, events (MAD 100 mg QD) | Investigations TEAE, events (MAD 100 mg QD)
